Reference: ChEMBL document CHEMBL1122648 (J Med Chem, 1984)

How the values were obtained:
CCRF-CEM = assay: In vitro cytotoxicity by its growth inhibitory activity against human leukemic lymphoblasts (CEM cells).; assay type: functional, cell-based
Summary of the method: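 Human leukemic lymphoblasts (CEM) counted after 48 h of drug exposure. Compounds dissolved in Me2SO (1 mg/mL), diluted 10-fold in Me2SO, then added to growth medium (final Me2SO 0.1%). Triplicate tubes per dose, averaged; IC50 reported.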

Dihydrofolate reductase = biological target: T1, Dihydrofolate reductase (Bos taurus, UniProt P00376); assay: In vitro ability to inhibit the Dihydrofolate reductase extracted from beef liver.
T1 sequence (P00376 whole entry): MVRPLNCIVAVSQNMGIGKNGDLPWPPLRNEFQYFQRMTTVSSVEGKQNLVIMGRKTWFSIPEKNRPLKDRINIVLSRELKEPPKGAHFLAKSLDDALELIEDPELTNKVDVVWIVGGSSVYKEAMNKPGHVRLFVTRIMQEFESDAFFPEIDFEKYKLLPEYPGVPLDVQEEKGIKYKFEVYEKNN

[1] = Compound was evaluated for its inhibitory effect on deoxyuridine ([3H]dUrd) incorporation into DNA of CEM cells in culture at conc. 10e-4; assay type: functional, Homo sapiens, CCRF-CEM; set-up: scale not given: the % may be the effect or the level left
Summary of the method: (§1)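 Log-phase CEM or CEM/MTX (transport-defective) cells, 2×10^5 per tube in serum-free EBSS, exposed to 10^-7–10^-4 M compound for 1 h at 37 °C under 5% CO2. Then pulsed 0.5 h with [3H]dThd or [3H]dUrd, washed in cold EBSS and lysed in SDS with tRNA carrier. DNA precipitated with cold 0.5 N HClO4; acid-insoluble counts given as % of untreated controls.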

[2] = Compound was evaluated for its inhibitory effect on thymidine [3H]-dThd) incorporation into DNA of CEM/MTX cells in culture at conc. 10e-6; assay type: functional, Homo sapiens; set-up: scale not given: the % may be the effect or the level left; summary of the method: as §1
[3] = Compound was evaluated for its inhibitory effect on deoxyuridine ([3H]dUrd ) incorporation into DNA of CEM cells in culture at conc. 10e-7; assay type: functional, Homo sapiens, CCRF-CEM; set-up: scale not given: the % may be the effect or the level left; summary of the method: as §1
[4] = Compound was evaluated for its inhibitory effect on deoxyuridine ([3H]dUrd ) incorporation into DNA of CEM/MTX cells in culture at conc. 10e-7; assay type: functional, Homo sapiens; set-up: scale not given: the % may be the effect or the level left; summary of the method: as §1
[5] = Compound was evaluated for its inhibitory effect on thymidine ([3H]dThd) incorporation into DNA of CEM cells in culture at conc. 10e-6; assay type: functional, Homo sapiens, CCRF-CEM; set-up: scale not given: the % may be the effect or the level left; summary of the method: as §1
[6] = Compound was evaluated for its inhibitory effect on thymidine ([3H]-dThd) incorporation into DNA of CEM cells in culture at conc. 10e-4; assay type: functional, Homo sapiens, CCRF-CEM; set-up: scale not given: the % may be the effect or the level left; summary of the method: as §1
[7] = Compound was evaluated for its inhibitory effect on thymidine ([3H]dThd) incorporation into DNA of CEM cells in at conc. 10e-7; assay type: functional, Homo sapiens, CCRF-CEM; set-up: scale not given: the % may be the effect or the level left; summary of the method: as §1
[8] = Compound was evaluated for its inhibitory effect on thymidine [3H]dThd) incorporation into DNA of CEM/MTX cells in culture at conc. 10e-5; assay type: functional, Homo sapiens; set-up: scale not given: the % may be the effect or the level left; summary of the method: as §1
[9] = Compound was evaluated for its inhibitory effect on deoxyuridine ([3H]dUrd) incorporation into DNA of CEM cells in culture at conc. 10e-5; assay type: functional, Homo sapiens, CCRF-CEM; set-up: scale not given: the % may be the effect or the level left; summary of the method: as §1
[10] = Compound was evaluated for its inhibitory effect on thymidine ([3H]dThd) incorporation into DNA of CEM/MTX cells in culture at conc. 10e-4; assay type: functional, Homo sapiens; set-up: scale not given: the % may be the effect or the level left; summary of the method: as §1
[11] = Compound was evaluated for its inhibitory effect on thymidine ([3H]dThd) incorporation into DNA of CEM cells in culture at conc. 10e-5; assay type: functional, Homo sapiens, CCRF-CEM; set-up: scale not given: the % may be the effect or the level left; summary of the method: as §1
[12] = Compound was evaluated for its inhibitory effect on thymidine ([3H]-dThd) incorporation into DNA of CEM/MTX cells in at conc. 10e-7.; assay type: functional, Homo sapiens; set-up: scale not given: the % may be the effect or the level left; summary of the method: as §1
[13] = Compound was evaluated for its inhibitory effect on deoxyuridine ([3H]dUrd) incorporation into DNA of CEM/MTX cells in culture at conc. 10e-6; assay type: functional, Homo sapiens; set-up: scale not given: the % may be the effect or the level left; summary of the method: as §1
[14] = Compound was evaluated for its inhibitory effect on deoxyuridine ([3H]-dUrd) incorporation into DNA of CEM cells in at conc. 10e-6; assay type: functional, Homo sapiens, CCRF-CEM; set-up: scale not given: the % may be the effect or the level left; summary of the method: as §1
[15] = Compound was evaluated for its inhibitory effect on deoxyuridine ([3H]dUrd) incorporation into DNA of CEM/MTX cells in culture at conc. 10e-4; assay type: functional, Homo sapiens; set-up: scale not given: the % may be the effect or the level left; summary of the method: as §1
[16] = Compound was evaluated for its inhibitory effect on deoxyuridine ([3H]dUrd) incorporation into DNA of CEM/MTX cells in culture at conc. 10e-5; assay type: functional, Homo sapiens; set-up: scale not given: the % may be the effect or the level left; summary of the method: as §1

IC50 (Dihydrofolate reductase) [nM]	SMILES	IC50 (CCRF-CEM) [nM]	further results
1200	CCCCCCCCCCCCCCCCOC(=O)C(CCC(=O)O)NC(=O)c1ccc(N(C)Cc2cnc3nc(N)nc(N)c3n2)cc1 (stereo not drawn)	250	
5.4	CCCCCCCCOC(=O)CCC(NC(=O)c1ccc(N(C)Cc2cnc3nc(N)nc(N)c3n2)cc1)C(=O)O (stereo not drawn)	920	
5.4	CCCCOC(=O)CCC(NC(=O)c1ccc(N(C)Cc2cnc3nc(N)nc(N)c3n2)cc1)C(=O)O (stereo not drawn)	780	
56	CCCCOC(=O)C(CCC(=O)O)NC(=O)c1ccc(N(C)Cc2cnc3nc(N)nc(N)c3n2)cc1 (stereo not drawn)	2000	
34	CCCCCCCCCCCCOC(=O)CCC(NC(=O)c1ccc(N(C)Cc2cnc3nc(N)nc(N)c3n2)cc1)C(=O)O (stereo not drawn)	370	
	CN(Cc1cnc2nc(N)nc(N)c2n1)c1ccc(C(=O)N[C@@H](CCC(=O)O)C(=O)O)cc1 [METHOTREXATE]	25	
440	CCCCCCCCCCCCOC(=O)C(CCC(=O)O)NC(=O)c1ccc(N(C)Cc2cnc3nc(N)nc(N)c3n2)cc1 (stereo not drawn)	2100	
37	CCCCCCCCCCCCCCCCOC(=O)CCC(NC(=O)c1ccc(N(C)Cc2cnc3nc(N)nc(N)c3n2)cc1)C(=O)O (stereo not drawn)	110	Control [1]: 7%; Control [2]: 108%; Control [3]: 117%; Control [4]: 95%; Control [5]: 67%; Control [6]: 17%; Control [7]: 92%; Control [8]: 15%; Control [9]: 14%; Control [10]: 8%; Control [11]: 25%; Control [12]: 81%; Control [13]: 103%; Control [14]: 64%; Control [15]: 2%; Control [16]: 55%
360	CCCCCCCCOC(=O)C(CCC(=O)O)NC(=O)c1ccc(N(C)Cc2cnc3nc(N)nc(N)c3n2)cc1 (stereo not drawn)	3000	
